Activity calls are given as the source filed them. The calls are words filed in the database; no cut-off is given here.

What all share (type): nucleic-acid assay
What all share (settings): Bos taurus

Experiment [1] concerns DNA. Put plainly: Binding affinity to calf thymus DNA assessed melting temperature at 2:1 compound:DNA ratio by thermal denaturation assay (reference value: 65.83 degC).
Experiment [2] relates to DNA. Description: Binding affinity to calf thymus DNA assessed melting temperature at 1:0.5 compound:DNA ratio by thermal denaturation assay (reference value: 65.83 degC).
In experiment [3] the test system is DNA. Description: Binding affinity to calf thymus DNA assessed melting temperature at 1:1.5 compound:DNA ratio by thermal denaturation assay (reference value: 65.83 degC).
For experiment [4], the system named is DNA. Description: Displacement of ethidium bromide from calf thymus DNA at 3.5 to 75 uM by fluorescence spectrophotometric analysis.
Experiment [5] relates to DNA. Put plainly: Binding affinity to calf thymus DNA at 30 uM by fluorescence titration method. A digest of the protocol: (§1)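 Fluorescence titration: probe held at 30 μM in aqueous phosphate buffer, pH 7.0, at room temperature, with increasing concentrations of ct-DNA added. Emission spectra were recorded at each step.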
Experiment [6] relates to DNA. Put plainly: Binding affinity to calf thymus DNA at 30 uM by in presence of increasing concentration of DNA by Benesi-Hildebrand plot analysis.
Experiment [7] relates to DNA. Description: Binding affinity to calf thymus DNA at 1:0.67 to 1:2 DNA:compound ratio by UV-Vis spectrophotometric analysis. A digest of the protocol:
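Absorption spectra of the probe were recorded in aqueous phosphate buffer, pH 7.0, while ct-DNA was added gradually. Shifts in band position and changes in intensity were followed.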

Experiment [8] has as its system DNA. Put plainly: Binding affinity to calf thymus DNA assessed melting temperature at 1:1 compound:DNA ratio by thermal denaturation assay (reference value: 65.83 degC).
Experiment [9] has as its system DNA. Put plainly: Binding affinity to calf thymus DNA at 1:1 compound:DNA ratio by fluorescence titration method. A digest of the protocol: as §1

What is called Tm is the temperature at the midpoint of the melting transition. In the case of `C#CCN1C(=O)c2cccc3c(C#Cc4ccc(C#N)cc4)ccc(c23)C1=O`, the Tm in experiment [1] came out at 63.2 °C; in [2], 65.6 °C; in [3], 64.3 °C; in experiment [8], 64.9 °C. Also, the outcome in experiment [4] and in experiment [7] was inactive. In experiment [5], the result was Active. The K in experiment [6] came out at 3.98 ×10⁴ /M.

As to `C#CCN1C(=O)c2cccc3c(C#Cc4ccc(N(C)C)cc4)ccc(c23)C1=O`, the result in [4] and in experiment [7] was inactive. In [9], the outcome was Active.

Values taken from ChEMBL document CHEMBL2311475, “Highly solvatochromic fluorescent naphthalimides: design, synthesis, photophysical properties and fluorescence switch-on sensing of ct-DNA” (Bioorg Med Chem Lett, 2013).
